Test results as given in ChEMBL document CHEMBL1811763, “Design, syntheses, and kinetic evaluation of 3-(phenylamino)oxazolidine-2,4-diones as potent cytochrome bc₁ complex inhibitors” (Bioorg Med Chem, 2011).
Activity calls are given as the source filed them. The rule behind the calls is not given here.

Columns and labels:
Sus scrofa [1] = species: Sus scrofa; assay: Inhibition of pig heart Cytochrome b-c1 complex assessed as oxidation of DBH2 by spectrophotometer
Outline: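 Porcine SCR preparation at 0.1 nM, reaction with 100 µM oxidized cytochrome c and 100 µM DBH2 in 100 mM PBS (pH 7.4), 0.3 mM EDTA; run at 23 °C both without and with 750 µM lauryl maltoside. For kinetics, DBH2 was varied over 20–200 µM with 0–5000 nM inhibitor, and Ki was fitted on a competitive model. DBH2 concentration was set from A288–A320.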

Sus scrofa [2] = species: Sus scrofa; assay: Inhibition of pig heart Succinate-ubiquinone oxidoreductase assessed as decrease of 2,6-dichlorophenolindophenol by spectrophotometer
Outline: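 Complex II activity within porcine SCR, with succinate and DCIP as substrates. Final concentrations: 100 mM PBS pH 7.4, 0.3 mM EDTA, 20 mM succinate, 53 µM DCIP; adding enzyme starts the reaction. DCIP reduction was followed as absorbance decrease at 600 nm (ε 21 mM⁻¹ cm⁻¹).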

[3] = Inhibition of pig heart succinate-cytochrome c reductase (Electron transport protein complex 2/3) assessed as increase of cytochrome c by spectrophotometer; parameters: species or system Sus scrofa
Sus scrofa [4] = species: Sus scrofa; assay: Activity of pig heart succinate-cytochrome c reductase (Electron transport protein complex 2/3) using cytochrome c as substrate by Line-weaverBurk plot analysis; assay type: tissue-based
Outline: (§1)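 Overall succinate→cytochrome c activity of porcine SCR (0.1 nM) was measured at 23 °C in 100 mM PBS pH 7.4, 0.3 mM EDTA and 20 mM succinate. Cytochrome c was varied over 1.16–16.02, with inhibitor at graded levels. Km(cyt c), Vmax and Ki came from double-reciprocal plots, assuming non-competitive inhibition.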

[5] = Competitive inhibition of pig heart Cytochrome b-c1 complex using DBH2 as substrate by Line-weaverBurk plot analysis; parameters: species or system Sus scrofa
Outline: (§2)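 Porcine SCR preparation (0.1 nM) as the bc1 source, at 23 °C in 100 mM PBS pH 7.4, 0.3 mM EDTA and 750 lauryl maltoside. Substrates were 100 oxidized cytochrome c and DBH₂ varied over 20–200. Cytochrome c reduction was followed with and without inhibitor. Km(DBH₂), Vmax and Ki came from double-reciprocal plots, assuming competitive inhibition.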

[6] = Competitive inhibition of pig heart Cytochrome b-c1 complex using DBH2 as substrate in absence of lauryl maltoside by Line-weaverBurk plot analysis; parameters: species or system Sus scrofa
Sus scrofa [7] = species: Sus scrofa; assay: Activity of pig heart Cytochrome b-c1 complex using DBH2 as substrate by Line-weaverBurk plot analysis; outline: as §2
Sus scrofa [8] = species: Sus scrofa; assay: Inhibition of pig heart Succinate-ubiquinone oxidoreductase assessed as decrease of 2,6-dichlorophenolindophenol at 20 uM by spectrophotometer
Sus scrofa [9] = species: Sus scrofa; assay: Ratio Ki for pig heart Cytochrome b-c1 complex to Ki for pig heart succinate-cytochrome c reductase (Electron transport protein complex 2/3)
Sus scrofa [10] = species: Sus scrofa; assay: Ratio Vmax for pig heart succinate-cytochrome c reductase (Electron transport protein complex 2/3) to Vmax for pig heart Cytochrome b-c1 complex
[11] = Non-competitive inhibition of pig heart succinate-cytochrome c reductase (Electron transport protein complex 2/3) using cytochrome c as substrate by Line-weaverBurk plot analysis; parameters: species or system Sus scrofa; outline: as §1
[12] = Competitive inhibition of pig heart Cytochrome b-c1 complex using DBH2 as substrate in presence of lauryl maltoside by Line-weaverBurk plot analysis; parameters: species or system Sus scrofa; outline: as §2

Structure (SMILES) | inhibition (Sus scrofa [1]) | inhibition (Sus scrofa [2]) | IC50 [3] | further results
CC1(c2ccc(Br)nc2)OC(=O)N(Nc2ccc(Br)cc2)C1=O (centres undefined) | Active | inactive | > 1000 nM | –
Cc1cccc(C)c1NN1C(=O)OC(C)(c2ccc(Br)nc2)C1=O (centres undefined) | Active | inactive | > 1000 nM | –
Cc1ccc(NN2C(=O)OC(C)(c3ccc(Oc4ccccc4)cc3)C2=O)cc1 (centres undefined) | Active | inactive | 23.8 nM | –
COc1ccc(NN2C(=O)OC(C)(c3ccc(Oc4ccccc4)cc3)C2=O)cc1 (centres undefined) | Active | inactive | 57.9 nM | –
CC1(c2ccc(Oc3ccccc3)cc2)OC(=O)N(Nc2ccc(Br)cc2)C1=O (centres undefined) | Active | inactive | 9.44 nM | Km (Sus scrofa [4]): 4.45 µM; Vmax (Sus scrofa [4]): 0.0081 µM/s; Ki [5]: 329 nM; IC50 [6]: 337 nM; Km (Sus scrofa [7]): 78 µM; Vmax (Sus scrofa [7]): 0.0574 µM/s; inhibition (Sus scrofa [8]): inactive; Ratio Ki (Sus scrofa [9]): 35; Ratio (Sus scrofa [10]): 0.14; IC50 [11]: 9.03 nM; Ki [11]: 9.44 nM; IC50 [12]: 1050 nM
CC1(c2ccc(Br)nc2)OC(=O)N(Nc2ccc(Cl)cc2)C1=O (centres undefined) | Active | inactive | > 1000 nM | –
CC1(c2ccc(Br)nc2)OC(=O)N(Nc2ccc(F)cc2Br)C1=O (centres undefined) | Active | inactive | > 1000 nM | –
CC1(c2ccc(Oc3ccccc3)cc2)OC(=O)N(Nc2ccc(Cl)cc2)C1=O (centres undefined) | Active | inactive | 18.8 nM | –
CC1(c2ccc(Oc3ccccc3)cc2)OC(=O)N(Nc2ccc(C(F)(F)F)cc2)C1=O (centres undefined) | Active | inactive | 63.3 nM | –
CC1(c2ccc(Oc3ccccc3)cc2)OC(=O)N(Nc2ccc(C#N)cc2)C1=O (centres undefined) | Active | inactive | 275 nM | –
Cc1cccc(C)c1NN1C(=O)OC(C)(c2ccc(Oc3ccccc3)cc2)C1=O (centres undefined) | Active | inactive | 1520 nM | –
Cc1ccc(NN2C(=O)OC(C)(c3ccc(Br)nc3)C2=O)c(C)c1 (centres undefined) | Active | inactive | > 1000 nM | –
CC1(c2ccc(Br)nc2)OC(=O)N(Nc2ccc(C(F)(F)F)cc2)C1=O (centres undefined) | Active | inactive | > 1000 nM | –
CC1(c2ccc(Br)nc2)OC(=O)N(Nc2ccc([N+](=O)[O-])cc2)C1=O (centres undefined) | Active | inactive | > 1000 nM | –
CC1(c2ccc(Oc3ccccc3)cc2)OC(=O)N(Nc2ccc(C(=O)O)cc2)C1=O (centres undefined) | Active | inactive | 5310 nM | –
CC1(c2ccc(Br)nc2)OC(=O)N(Nc2ccccc2)C1=O (centres undefined) | Active | inactive | > 1000 nM | –
Cc1ccc(NN2C(=O)OC(C)(c3ccc(Br)nc3)C2=O)cc1 (centres undefined) | Active | inactive | > 1000 nM | –
CC1(c2ccc(Oc3ccccc3)cc2)OC(=O)N(Nc2ccc(F)cc2Br)C1=O (centres undefined) | Active | inactive | 60 nM | –
COc1ccc(NN2C(=O)OC(C)(c3ccc(Br)nc3)C2=O)cc1 (centres undefined) | Active | inactive | > 1000 nM | –
Cc1ccc(NN2C(=O)OC(C)(c3ccc(Oc4ccccc4)cc3)C2=O)c(C)c1 (centres undefined) | Active | inactive | 15.9 nM | –
CC1(c2ccc(Br)nc2)OC(=O)N(Nc2ccc(C#N)cc2)C1=O (centres undefined) | Active | inactive | > 1000 nM | –
CC1(c2ccc(Oc3ccccc3)cc2)OC(=O)N(Nc2cccc(C(=O)O)c2)C1=O (centres undefined) | Active | inactive | 24 nM | –
CO/C=C(/C(=O)OC)c1ccccc1Oc1cc(Oc2ccccc2C#N)ncn1 [AZOXYSTROBIN] | – | – | – | Km (Sus scrofa [4]): 4.37 µM; Vmax (Sus scrofa [4]): 0.0099 µM/s; Ki [5]: 204 nM; IC50 [6]: 435 nM; Km (Sus scrofa [7]): 72.1 µM; Vmax (Sus scrofa [7]): 0.0528 µM/s; IC50 [11]: 291 nM; Ki [11]: 295 nM; IC50 [12]: 527 nM
CC1(c2ccc(Oc3ccccc3)cc2)OC(=O)N(Nc2ccccc2)C1=O (centres undefined) | – | – | 3.62 nM | Km (Sus scrofa [4]): 4.47 µM; Vmax (Sus scrofa [4]): 0.0081 µM/s; Ki [5]: 51.4 nM; IC50 [6]: 48.2 nM; Km (Sus scrofa [7]): 66.2 µM; Vmax (Sus scrofa [7]): 0.0598 µM/s; inhibition (Sus scrofa [8]): inactive; Ratio Ki (Sus scrofa [9]): 15; IC50 [11]: 4.78 nM; Ki [11]: 3.62 nM; IC50 [12]: 142 nM
